# Reference: ChEMBL document CHEMBL4316598, “Synthesis, antiproliferative and apoptosis induction potential activities of novel bis(indolyl)hydrazide-hydrazone derivatives” (Bioorg Med Chem, 2019)
# Active and inactive are the calls of the source. No cut-off for these calls is given here.
# Experiments:
# HeLa [1] = experiment: Induction of apoptosis in human HeLa cells assessed as necrotic cells at 1 uM after 8 hrs by annexin-V FITC/propidium iodide staining based flow cytometric analysis relative to control; type: functional
# How it was run: (§1)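 Cells were grown in DMEM with 10% heat-inactivated FBS at 37 °C and 5% CO₂, then plated at 500,000 cells/well in 24-well plates. They were treated from a DMSO stock (DMSO ≤0.1%) for 8, 12 or 16 h. After a PBS wash, cells were resuspended in binding buffer (10 mM HEPES pH 7.4, 2.5 mM CaCl₂, 140 mM NaCl, 0.1% BSA), stained 40 min with FITC-annexin V, then with PI, and run on the flow cytometer immediately. Values are the mean of three independent experiments.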
# HeLa [2] = experiment: Induction of apoptosis in human HeLa cells assessed as necrotic cells at 1 uM after 16 hrs by annexin-V FITC/propidium iodide staining based flow cytometric analysis relative to control; type: functional; how it was run: as §1
# [3] = molecular target: c-Jun N-terminal kinase, JNK (Homo sapiens) (UniProt P45983+P53779+P45984); experiment: Activation of JNK phosphorylation in human HeLa cells assessed as increase in ratio of phosphorylated JNK to total JNK level at 5 uM by ELISA; type: cell-based
# How it was run: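 Cell-based ELISA: HeLa or MCF-7 cells (20×10^3/well) grown overnight at 37 °C, 5% CO2, treated with 5 μM, then fixed and blocked. Probed with rabbit anti-total and anti-phospho P38, JNK or ERK1/2 (1:100), then HRP anti-rabbit IgG. Result is the phospho/total ratio; inhibitor arms use […], […] or SP600125. n=3.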
# HeLa [4] = experiment: Induction of apoptosis in human HeLa cells assessed as up-regulation of acetylated p53 level at 5 uM after 24 hrs by sandwich ELISA; type: functional, cell-based
# How it was run: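 Cells were treated at 5 µM for 12, 24 and 48 h. Lysis was in ice-cold lysis buffer with 1 mM PMSF (5 min on ice), followed by three freeze-thaw cycles and a 10 min spin at 4 °C. Acetylated and total p53 were measured in the supernatant by kit sandwich ELISA, read at 450 nm. The control index is sample absorbance divided by that of untreated cells at the same time. Values are mean ± SD of triplicate experiments.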
# HeLa [5] = experiment: Induction of apoptosis in human HeLa cells assessed as late apoptotic cells at 1 uM after 12 hrs by annexin-V FITC/propidium iodide staining based flow cytometric analysis relative to control; type: functional; how it was run: as §1
# HEK293 = experiment: Cytotoxicity against HEK293 cells assessed as reduction in cell viability after 4 hrs by MTT assay; type: cell-based, Homo sapiens; details: Homo sapiens, HEK293, 4 h; read-out: IC50
# How it was run: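 MTT: 10,000–20,000 cells/well attached for 16 h, then washed twice with serum-free RPMI. Treated with 1–200 µM for 4 h, 3 parallel runs per concentration. MTT added for 2 h; medium partly removed and isopropanol added. A590 read. Viability = (A treated − A doxorubicin)/(A medium − A doxorubicin)×100. Mean of three experiments, triplicate wells each.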
# MCF7 [6] = experiment: Induction of apoptosis in human MCF7 cells assessed as viable cells at 1 uM after 12 hrs by annexin-V FITC/propidium iodide staining based flow cytometric analysis relative to control; type: functional; details: MCF7, 12 h, read-out: Activity; how it was run: as §1
# MCF7 [7] = experiment: Induction of nitric oxide production in human MCF7 cells at 1 uM measured over 8 hrs by Griess reaction based assay relative to control; type: functional
# How it was run: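 Cells seeded at 2×10^6 cells/well for 12 h, then exposed to 1, 5 and 10 μM compound for 8 h at 37 °C. Culture supernatant mixed with Griess reagent (0.002% N-1-naphthyl-ethylenediamine dihydrochloride, 0.5% sulfanilic acid, 14% glacial acetic acid). Nitrite read by absorbance at 550 nm and compared with vehicle group.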
# HeLa [8] = experiment: Induction of apoptosis in human HeLa cells assessed as late apoptotic cells at 1 uM after 8 hrs by annexin-V FITC/propidium iodide staining based flow cytometric analysis relative to control; type: functional; how it was run: as §1
# HeLa [9] = experiment: Induction of caspase-dependent apoptosis in human HeLa cells assessed as activation of caspase-8 at 1 to 3 uM after 24 hrs by Western blot analysis; type: functional, cell-based
# How it was run: (§2)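 Cells were treated at 1, 3 and 5 µM for 24 h at 37 °C. Lysis was in ice-cold Triton X-100 buffer with protease and phosphatase inhibitors; nuclear proteins were extracted separately. Protein was quantified by BCA. Lysates were separated by electrophoresis, transferred to nitrocellulose and blocked in non-fat milk for 1 h. Primary antibody was applied overnight at 4 °C and secondary for 1 h at 28 °C. Detection was by enhanced chemiluminescence.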
# [10] = molecular target: T1, Tyrosine-protein phosphatase non-receptor type 1 (Homo sapiens) (UniProt P18031); experiment: Inhibition of recombinant human PTP1B using 6,8-difluoro-4-methylumbelliferyl phosphate fluorogenic substrate at 50 uM measured over 30 mins by fluorescence assay relative to control
# T1 sequence (whole entry): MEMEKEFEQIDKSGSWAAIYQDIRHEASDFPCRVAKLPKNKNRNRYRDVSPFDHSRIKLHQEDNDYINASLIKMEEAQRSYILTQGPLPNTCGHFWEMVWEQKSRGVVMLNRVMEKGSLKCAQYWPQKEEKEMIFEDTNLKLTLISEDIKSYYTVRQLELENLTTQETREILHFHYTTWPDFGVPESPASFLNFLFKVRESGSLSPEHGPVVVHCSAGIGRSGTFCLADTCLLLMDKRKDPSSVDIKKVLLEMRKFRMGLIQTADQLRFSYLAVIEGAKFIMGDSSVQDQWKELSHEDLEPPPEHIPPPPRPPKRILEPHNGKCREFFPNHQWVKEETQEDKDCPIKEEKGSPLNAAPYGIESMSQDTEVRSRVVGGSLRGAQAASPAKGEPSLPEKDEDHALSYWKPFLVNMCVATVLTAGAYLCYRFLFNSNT
# How it was run: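 Recombinant human PTP1B, 1.56 ng/well, in buffer of 25 mM HEPES, 50 mM NaCl, 2.5 mM EDTA, DTT and 0.01 mg/mL human albumin. Preincubated with compound for 30 min in the dark, then DiFMUP added (25 μL of 10 μM solution). Fluorescence read after 10 min (ex 360/em 465 nm). Triplicates; % inhibition relative to PTP inhibitor IV (0.16 mM) and buffer controls.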
# MCF7 [11] = experiment: Induction of apoptosis in human MCF7 cells assessed as viable cells at 1 uM after 8 hrs by annexin-V FITC/propidium iodide staining based flow cytometric analysis relative to control; type: functional; details: MCF7, 8 h, read-out: Activity; how it was run: as §1
# HeLa [12] = experiment: Induction of apoptosis in human HeLa cells assessed as increase in Mcl-1 short level at 1 to 3 uM after 24 hrs by Western blot analysis; type: functional, cell-based; how it was run: as §2
# MCF7 [13] = experiment: Induction of cell cycle arrest in human MCF7 cells at 1 uM after 16 hrs by propidium iodide/RNase A staining based FACS analysis; type: functional
# How it was run: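 Cells were seeded at 1 million cells/mL in 24-well plates and grown to 70% confluence. They were exposed at 1 µM for 16 h, washed in cold PBS, fixed in absolute ethanol and stored at −20 °C. Staining was with RNase A (20 µg/mL final) and PI (50 µg/mL final) for 30 min at 37 °C in the dark. Results are given as the percentage of cells in each cell-cycle phase by FACS.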
smiles,measurement,setting,value
Cn1cc(/C=N\NC(=O)c2cn(C)c3ccc(Br)cc23)c2ccccc21,Activity,HeLa [1],0.57%
same,Activity,HeLa [2],1.77%
same,Activity,[3],Active
same,Activity,HeLa [4],Active
same,Activity,HeLa [5],18.42%
same,IC50,HEK293,> 200 µM
same,viability at 1 µM,MCF7 [6],40.5%
same,Activity,MCF7 [7],32.1%
same,Activity,HeLa [8],11.5%
same,Activity,HeLa [9],inactive
same,inhibition,[10],48%
same,viability at 1 µM,MCF7 [11],93.4%
same,Activity,HeLa [12],Active
same,Activity,MCF7 [13],inactive
